High-throughput results from PubChem.
NPY-Y1 antag = NPY-Y1 receptor antagonists, primary screen, cell-based | AID 1040, 2008 | 200,000 tested, 1% active | Neuropeptide Y receptor type 1 (Homo sapiens), P25929 | HEK293-CNG Y1 cells, membrane potential fluorescence; NPY at EC95, then isoproterenol | inhibition, % at 3.6 µM;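 active = inhibition above the campaign mean inhibition of all tested compounds plus 3 SD, cut at about 20% in these data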;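 also: 0% = DMSO wells given NPY plus isoproterenol and 100% = isoproterenol alone without NPY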
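Material: HEK293 Y1/CNG channel cell line | Also added: NPY (25 nM), isoproterenol (1 µM), Ro 20-1724 (25 µM) | Compound: One concentration, 3.6 µM, in 0.4% DMSO | Schedule: 3 h dye uptake, 1 h room-temperature compound, 45 min post-isoproterenol | Signal: Membrane-potential fluorescent dye readout | Read-out: % inhibition of NPY effect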
S1P4 antag = S1P4 receptor antagonists, primary screen, cell-based; 220,000 tested, 0.26% active; AID 1510, 2009; Sphingosine 1-phosphate receptor 4 (Homo sapiens), O95977; inhibition, % at 4.98 µM; S1P4-expressing cells, antagonist mode, reporter read-out; in the data active = inhibition above about 29%;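 also: 0% = wells stimulated with agonist and 100% = vehicle wells without agonist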
Target sequence (O95977 whole entry, looked up): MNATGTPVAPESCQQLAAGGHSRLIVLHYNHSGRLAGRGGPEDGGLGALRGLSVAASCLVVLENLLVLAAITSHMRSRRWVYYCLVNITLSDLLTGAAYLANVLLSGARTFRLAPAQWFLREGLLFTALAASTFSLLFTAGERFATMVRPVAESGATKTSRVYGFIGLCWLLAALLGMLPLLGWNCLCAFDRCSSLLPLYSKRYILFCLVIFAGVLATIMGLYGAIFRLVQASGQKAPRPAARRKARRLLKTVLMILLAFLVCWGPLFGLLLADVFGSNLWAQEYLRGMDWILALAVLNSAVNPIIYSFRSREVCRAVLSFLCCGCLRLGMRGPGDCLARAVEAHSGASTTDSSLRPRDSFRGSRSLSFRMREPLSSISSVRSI
NPY-Y2 PAM-ag = NPY-Y2 potentiators or agonists, primary screen, cell-based. activation, % at 3.6 µM. 220,000 tested, 0.45% active. cells expressing NPY-Y2, potentiator/agonist read-out. Neuropeptide Y receptor type 2 (Homo sapiens), P49146; in the data active = activation above about 27%;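 also: cells stimulated with NPY near EC25 plus isoproterenol at EC100; 0% = vehicle plus submaximal agonist and 100% = vehicle plus saturating agonist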
S1P4 ag = S1P4 receptor agonists, primary screen, cell-based | Sphingosine 1-phosphate receptor 4 (Homo sapiens), O95977 | S1P4-expressing cell line, agonist reporter assay | activation, % at 4.98 µM | 220,000 tested, 0.35% active | AID 1509, 2009; in the data active = activation above about 11%;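 also: 0% = DMSO vehicle and 100% = reference agonist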
NPY-Y2 antag = NPY-Y2 receptor antagonists, primary screen, cell-based. Neuropeptide Y receptor type 2 (Homo sapiens), P49146. NPY-Y2 expressing cells, antagonist mode. inhibition, % at 2.7 µM. 140,000 tested, 0.99% active; in the data active = inhibition above about 17%;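 also: 0% = vehicle with agonist challenge and 100% = reference antagonist with challenge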
NPY1 pot ag = NPY-Y1 receptor potentiators or agonists, primary screen, cell-based; Neuropeptide Y receptor type 1 (Homo sapiens), P25929; NPY-Y1 expressing cells, potentiator/agonist activation; activation, % at 3.6 µM; 220,000 tested, 0.37% active; AID 1304, 2008; in the data active = activation above about 33%, passing the limit was not always enough;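 also: cells stimulated with NPY at EC10 then isoproterenol at EC100; 0% = low agonist plus stimulus and 100% = saturating agonist plus stimulus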
An asterisk follows results filed as active; . = no result shown. Sampled rows, rich in hits. Any-hit rate of the full collection: about 2.4%.

SMILES	NPY-Y1 antag	S1P4 antag	NPY-Y2 PAM-ag	S1P4 ag	NPY-Y2 antag	NPY1 pot ag
C1CCN(c2nc(N3CCCC3)nc(N3CCNCC3)n2)C1	-8	7	69*	-1	3	79*
CC1CCC(C(C)C)C(OCC(O)CNC(C)C)C1 (configuration not stated)	.	10	98*	0	.	107*
CCC(CC)C(=O)c1c[nH]c(C(=O)OC)c1	1	-8	-15	0	.	-9
COc1cccc(CN(CC2CCCO2)C(=O)c2cc3ccccc3oc2=O)c1 (configuration not stated)	2	-6	4	3	.	9
OC(CNC1Cc2ccccc2C1)COc1ccc(F)cc1 (configuration not stated)	.	-2	74*	0	.	85*
COc1ccc(Nc2nc(N3CCCC3)nc3ccccc23)c(OC)c1	27*	-6	-24	0	21*	-49
Cc1ccc(S(=O)(=O)Cn2nnnc2C(C(C)C)N2CCc3ccccc3C2)cc1 (configuration not stated)	1	-11	1	1	3	-15
COC(=O)c1ccc(NC(=O)CN2CCN(c3ccccn3)CC2)cc1	5	-3	2	-2	.	-15
CCOc1ccc(CCNC(=O)C2CCCN2C(=O)OCc2ccccc2)cc1OCC (configuration not stated)	1	-27	0	4	.	4
C=CCC1(CC=C)CCCN1Cc1nc(COc2ccccc2)no1	.	-3	-15	-1	.	-9
CC(C)(C)NC[C@H](O)COc1nsnc1N1CCOCC1	-11	-16	104*	4	1	118*
CCc1ccc(-c2nc(CN3CCC(C(=O)N4CCN(c5ccccc5)CC4)CC3)c(C)o2)cc1	47*	-3	-28	-3	31*	-75
Cc1ccc(NS(=O)(=O)c2cc(OCC(N)=O)c(C)cc2Cl)cc1C	-2	-115	-8	2	-1	8
CNC(=O)c1sc(-c2ccccc2)nc1C	-6	-19	-2	-2	-1	12
O=C(c1ccccc1)N(NC(=O)C(O)(c1ccccc1)c1ccccc1)c1cccc(F)c1	53*	-2	-4	3	31*	-44
Cc1ccc(C(C(=O)NC2CCCCC2)N(Cc2ccco2)C(=O)Cn2cnc3ccccc32)cc1 (configuration not stated)	34*	-8	-42	2	75*	-65
CCOC(=O)NC(=O)c1cn(CCNCCO)c(=O)[nH]c1=O	-1	-5	10	-2	.	-15
Cc1cc(C)n(-c2nc(SCCN(C)C)c3c4c(sc3n2)COC(C)(C)C4)n1	147*	-7	-59	-2	78*	-167
COc1ccc2nc(C)cc(Sc3nc4ccccc4s3)c2c1	.	11	-20	2	.	-24
CCOC1(c2ccccc2)OC(=O)c2ccccc21 (configuration not stated)	-2	-7	7	3	0	-17
COc1cc(C(=O)NCc2nnc(SCC(=O)N3CCCc4ccccc43)o2)cc(OC)c1OC	0	-13	2	1	.	7
CCCNCC(O)COc1ccccc1C(=O)CCc1ccccc1 (configuration not stated)	-7	-15	87*	0	8	99*
N=c1c2c(-c3ccccc3)c(-c3ccccc3)n(Cc3ccco3)c2ncn1Cc1ccco1	22*	-25	22	1	32*	33
Cc1ccc(C(C(=O)NC(C)(C)C)N(Cc2ccccc2)C(=O)c2snc(C(N)=O)c2N)o1 (configuration not stated)	10	0	-16	1	.	-1
CC(=O)c1ccc(NC(=O)Nc2ccc(NS(=O)(=O)c3ccc(C)cc3)cc2)cc1	-12	3	40*	2	-9	45*
SMILES	NPY-Y1 antag	S1P4 antag	NPY-Y2 PAM-ag	S1P4 ag	NPY-Y2 antag	NPY1 pot ag
COc1ccc(C)cc1S(=O)(=O)N1CCC(C(=O)N2CCN(C)CC2)CC1	8	13	12	0	2	-16
CC(=O)c1sc(NC(=O)c2ccc(Cn3cc(Br)cn3)o2)nc1C	-13	-10	48*	2	-6	46*
Cc1cccc(NC(=O)Cn2cnc3c(oc4ccccc43)c2=O)c1C	0	-25	3	2	.	16
O=C(NCc1ccco1)C1CCN(C(=O)c2cc3sccc3n2Cc2ccc(F)cc2)CC1	0	-5	-13	0	3	-17
Cc1c(NC(=O)c2ccc(-c3ccc([N+](=O)[O-])cc3Cl)o2)c(=O)n(-c2ccccc2)n1C	6	-13	-17	1	.	-12
O=C(Nc1cc(C(=O)N2CCCC2)ccc1N1CCCC1)c1ccccc1F	-8	-15	39*	0	2	44*
CC1(c2ccc([N+](=O)[O-])c(CS(=O)(=O)c3ccccc3)c2)OCCO1	-5	6	15	1	.	24
CCOc1ccccc1CN(Cc1ccco1)S(=O)(=O)c1ccc(-n2cnnn2)c(OC)c1	38*	3	-21	1	18*	-11
Cn1c(C(=O)NCc2ccccn2)cc2c(=O)n(C)c3ccccc3c21	-12	-18	42*	1	-7	37*
COC(=O)C1=C(C)N=C2SCCC(=O)N2C1c1ccc(OC(=O)c2ccco2)cc1 (configuration not stated)	0	26	-18	0	6	-20
O=C(CSc1ncnc2scc(-c3ccccc3)c12)N1CCN(c2ccccc2F)CC1	33*	-21	-5	-1	30*	-29
CCC(=O)N1CCN(c2ccccc2NC(=O)COc2cc(C)ccc2C(C)C)CC1	31*	7	-11	-1	22*	-42
CN(Cc1ccccc1)C(=O)c1ccc2c(c1)NC(=O)C(N1CCOCC1)S2 (configuration not stated)	5	-5	1	-2	.	-22
CC(C)Cn1c(SCC(=O)N2CCCCC2)nc2ccccc2c1=O	22*	-1	-12	1	24*	-18
CN(C)CCN(C(=O)c1ccc(S(=O)(=O)N(C)c2ccccc2)cc1)c1nc2cc3c(cc2s1)OCCO3	.	-5	0	-1	.	-26
CCOc1cccc2sc(N(CCCN(C)C)C(=O)c3ccc(S(=O)(=O)N(C)c4ccccc4)cc3)nc12	21*	-3	-18	-1	.	-34
COc1ccccc1N1CCN(C(=O)CSc2nnc3n2C(C)(C)Cc2ccccc2-3)CC1	-11	-7	75*	2	1	96*
O=C(Nc1nc2ccccc2s1)C1CCN(S(=O)(=O)c2cc([N+](=O)[O-])ccc2Cl)CC1	.	13	82*	-1	.	80*
CCOc1ccccc1N(C(=O)c1snc(C(N)=O)c1N)C(C(=O)NC1CCCC1)c1ccco1 (configuration not stated)	26*	6	-2	0	20*	-4
CN(C1CCCCC1)S(=O)(=O)c1cccc(C#N)c1	3	-12	3	0	.	1
O=c1c2ccccc2nc2ccc(NCc3cccs3)nn12	6	1	-10	-1	.	-16
